Test results as given in ChEMBL document CHEMBL4219111, “Multifunctional 5,6-dimethoxybenzo[d]isothiazol-3(2H)-one-N-alkylbenzylamine derivatives with acetylcholinesterase, monoamine oxidases and β-amyloid aggregation inhibitory activities as potential agents against Alzheimer's disease” (Bioorg Med Chem, 2018).

Columns and labels:
[1] = target: Amyloid-beta precursor protein (Homo sapiens) (UniProt P05067); assay: Inhibition of self-induced aggregation of amyloid beta (1 to 42) (unknown origin) at 25 uM after 24 hrs by thioflavin T fluorescence-based fluorometric method relative to control
How it was run: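 Aβ1-42 pretreated in HFIP 24 h at room temperature, dried, redissolved in DMSO. Peptide (25 µM final) incubated with compound (25 µM final) in 50 mM phosphate pH 7.4 for 24 h at 37 °C. ThT (5 µM) added in 50 mM glycine-NaOH pH 8.5; fluorescence read at ex 446/em 490 nm. Inhibition = (1 − IFi/IFc)×100 after background subtraction, triplicate.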

Rattus norvegicus = organism: Rattus norvegicus; assay: Inhibition of rat serum BuChE using butyrylthiocholine iodide as substrate measured at 50 uM after 15 mins by Ellman's method relative to control
How it was run: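 Rat serum (25%) as enzyme source; modified Ellman method in […] pH 7.4 with 1 mmol/L butyrylthiocholine iodide and 0.2% DTNB; 37 °C for 15 min, absorbance at 405 nm. Percent inhibition at 50 µM test compound, each concentration in triplicate.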

Acetylcholinesterase = Acetylcholinesterase (Electrophorus electricus, UniProt O42275); assay: Inhibition of Electrophorus electricus AChE using acetylthiocholine iodide as substrate measured after 15 mins by Ellman's method
[2] = target: T1, Amine oxidase [flavin-containing] A (Homo sapiens, UniProt P21397); assay: Inhibition of recombinant human MAO-A using kynuramine as substrate after 30 mins by fluorescence assay
T1 sequence (P21397 whole entry): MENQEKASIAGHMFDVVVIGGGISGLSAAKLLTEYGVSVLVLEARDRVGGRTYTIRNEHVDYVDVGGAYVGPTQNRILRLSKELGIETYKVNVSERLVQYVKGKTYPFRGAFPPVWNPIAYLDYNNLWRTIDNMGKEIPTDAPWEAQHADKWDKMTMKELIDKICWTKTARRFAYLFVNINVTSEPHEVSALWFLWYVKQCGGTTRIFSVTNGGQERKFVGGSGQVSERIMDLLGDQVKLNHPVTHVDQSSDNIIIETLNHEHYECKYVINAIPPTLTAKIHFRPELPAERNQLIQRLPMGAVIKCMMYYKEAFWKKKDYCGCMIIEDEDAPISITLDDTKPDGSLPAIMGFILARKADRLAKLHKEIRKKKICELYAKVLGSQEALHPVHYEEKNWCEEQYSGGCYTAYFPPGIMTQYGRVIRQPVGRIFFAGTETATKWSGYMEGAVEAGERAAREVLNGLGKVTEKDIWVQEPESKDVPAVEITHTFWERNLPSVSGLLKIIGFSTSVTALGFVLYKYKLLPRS

Homo sapiens = organism: Homo sapiens; assay: Selectivity index, ratio of IC50 for recombinant human MAO-A to IC50 for recombinant human MAO-B
How it was run: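 Ratio of IC50s, each from a sigmoidal curve of initial kynuramine oxidation rate versus log inhibitor concentration. Curves used six concentrations within 0-100 µM, spanning at least three orders of magnitude. IC50s determined in triplicate.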

[3] = Antioxidant activity assessed as trolox equivalents of AAPH radical scavenging activity at 5 uM preincubated for 15 mins followed by AAPH addition measured every min for 90 mins by ORAC-FL assay; format: functional
How it was run: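 ORAC-FL in 75 mM phosphate buffer pH 7.4, 200 µL final. Sample plus fluorescein (150 nM final) pre-incubated 15 min at 37 °C, then AAPH added (12 mM final). Fluorescence read every minute for 90 min, ex 485/em 535 nm, normalized to FL+AAPH blank. Trolox standard 1-8 µM final; values given as µM Trolox equivalent per µM compound. Duplicate wells, at least three independent assays.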

[4] = target: T2, Amine oxidase [flavin-containing] B (Homo sapiens, UniProt P27338); assay: Inhibition of recombinant human MAO-B using kynuramine as substrate after 30 mins by fluorescence assay
T2 sequence (P27338 whole entry): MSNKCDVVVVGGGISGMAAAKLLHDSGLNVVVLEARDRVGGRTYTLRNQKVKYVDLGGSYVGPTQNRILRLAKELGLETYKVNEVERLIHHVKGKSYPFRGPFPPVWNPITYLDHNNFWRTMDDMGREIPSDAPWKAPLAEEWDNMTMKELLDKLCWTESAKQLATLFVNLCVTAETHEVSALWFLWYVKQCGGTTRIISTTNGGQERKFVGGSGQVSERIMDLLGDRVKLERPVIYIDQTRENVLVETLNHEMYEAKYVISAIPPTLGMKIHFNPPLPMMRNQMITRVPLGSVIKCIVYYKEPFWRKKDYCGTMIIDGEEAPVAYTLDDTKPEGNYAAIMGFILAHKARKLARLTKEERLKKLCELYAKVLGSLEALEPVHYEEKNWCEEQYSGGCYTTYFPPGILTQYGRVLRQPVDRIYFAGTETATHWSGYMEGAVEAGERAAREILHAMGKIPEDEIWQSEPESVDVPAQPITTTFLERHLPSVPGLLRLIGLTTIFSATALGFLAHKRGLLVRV

[5] = target: T2, Amine oxidase [flavin-containing] B; assay: Inhibition of recombinant human MAO-B at 10 uM using kynuramine as substrate after 30 mins by fluorescence assay relative to control; conditions: 0.5 h
How it was run: (§1)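 Recombinant human MAO-A or MAO-B, kynuramine substrate (45 µM for MAO-A, 30 µM for MAO-B), in 100 mM potassium phosphate pH 7.40 with 20.2 mM KCl and under 4% DMSO. Enzyme (7.5 µg/mL) starts the reaction; 30 min at 37 °C. Stopped with NaOH plus water, centrifuged, supernatant fluorescence read at ex 310/em 400 nm. Percent inhibition at 10 µM.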

[6] = Effective permeability of the compound at 100 ug/ml after 18 hrs by PAMPA-BBB assay
[7] = target: T1, Amine oxidase [flavin-containing] A; assay: Inhibition of recombinant human MAO-A at 10 uM using kynuramine as substrate after 30 mins by fluorescence assay relative to control; conditions: 0.5 h; how it was run: as §1
[8] = Inhibition of rat serum BuChE using butyrylthiocholine iodide as substrate measured after 15 mins by Ellman's method

Sequence of Acetylcholinesterase (O42275 whole entry): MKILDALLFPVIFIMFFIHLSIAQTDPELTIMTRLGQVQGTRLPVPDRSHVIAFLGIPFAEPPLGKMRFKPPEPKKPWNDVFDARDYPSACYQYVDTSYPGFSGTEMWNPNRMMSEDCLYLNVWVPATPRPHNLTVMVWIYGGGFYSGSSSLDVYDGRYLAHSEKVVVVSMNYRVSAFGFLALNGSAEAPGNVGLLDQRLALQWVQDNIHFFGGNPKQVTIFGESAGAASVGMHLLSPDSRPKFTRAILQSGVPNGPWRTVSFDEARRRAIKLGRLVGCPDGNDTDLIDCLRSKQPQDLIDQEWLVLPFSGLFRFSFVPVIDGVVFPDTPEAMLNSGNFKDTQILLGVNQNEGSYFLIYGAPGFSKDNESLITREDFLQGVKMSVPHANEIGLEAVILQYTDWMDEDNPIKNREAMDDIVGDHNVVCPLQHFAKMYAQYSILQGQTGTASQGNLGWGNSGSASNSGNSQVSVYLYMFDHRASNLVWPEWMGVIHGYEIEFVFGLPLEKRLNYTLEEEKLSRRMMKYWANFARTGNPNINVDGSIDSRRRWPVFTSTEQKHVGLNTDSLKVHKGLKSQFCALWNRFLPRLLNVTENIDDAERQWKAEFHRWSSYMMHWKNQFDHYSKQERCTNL
Sequence of Amyloid-beta precursor protein (Homo sapiens) (P05067 whole entry): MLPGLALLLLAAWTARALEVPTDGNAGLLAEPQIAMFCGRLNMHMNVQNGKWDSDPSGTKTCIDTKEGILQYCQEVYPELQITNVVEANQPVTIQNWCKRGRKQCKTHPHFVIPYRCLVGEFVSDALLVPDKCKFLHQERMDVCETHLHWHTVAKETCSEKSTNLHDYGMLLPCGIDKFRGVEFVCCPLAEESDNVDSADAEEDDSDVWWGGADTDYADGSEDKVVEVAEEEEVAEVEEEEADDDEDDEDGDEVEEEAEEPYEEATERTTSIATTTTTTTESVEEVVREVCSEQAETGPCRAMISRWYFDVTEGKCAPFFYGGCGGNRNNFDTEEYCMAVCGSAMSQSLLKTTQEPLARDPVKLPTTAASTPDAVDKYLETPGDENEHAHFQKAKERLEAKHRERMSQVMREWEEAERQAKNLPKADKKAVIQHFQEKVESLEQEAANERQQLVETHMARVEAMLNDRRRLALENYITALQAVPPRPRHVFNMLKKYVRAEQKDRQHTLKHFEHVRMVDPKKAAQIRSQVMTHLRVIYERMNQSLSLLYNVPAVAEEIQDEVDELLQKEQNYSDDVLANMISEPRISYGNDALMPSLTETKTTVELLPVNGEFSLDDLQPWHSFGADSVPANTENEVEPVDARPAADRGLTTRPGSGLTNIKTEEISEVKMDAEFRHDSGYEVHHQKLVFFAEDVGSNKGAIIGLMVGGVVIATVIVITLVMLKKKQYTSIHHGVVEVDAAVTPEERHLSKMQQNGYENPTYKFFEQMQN

| Compound | inhibition [1] | inhibition (Rattus norvegicus) | IC50 (Acetylcholinesterase) | IC50 [2] | Ratio IC50 (Homo sapiens) | Activity [3] | IC50 [4] | inhibition at 10 µM [5] | Papp at 18 h, 100 ug/ml [6] | inhibition at 10 µM [7] | IC50 [8] |
| --- | --- | --- | --- | --- | --- | --- | --- | --- | --- | --- | --- |
| COc1ccccc1CN(C)CCCCn1sc2cc(OC)c(OC)cc2c1=O | 11.7% | 25.5% | 5.9 µM | 7.1 µM | 0.37 | 0.39 equiv | 19.2 µM | – | – | – | – |
| COc1cc2sn(CCCN(C)Cc3ccccc3)c(=O)c2cc1OC | 7.6% | 11.5% | 7.5 µM | 6.9 µM | – | 0.91 equiv | – | 44.4% | – | – | – |
| CCN(CCCn1sc2cc(OC)c(OC)cc2c1=O)Cc1ccccc1 | 19.6% | 12.3% | 6.65 µM | 9.9 µM | – | 0.84 equiv | – | 46.3% | – | – | – |
| CCN(CCCCCCn1sc2cc(OC)c(OC)cc2c1=O)Cc1ccccc1OC | 48% | 46.9% | 0.46 µM | 7.9 µM | – | 0.28 equiv | – | 43.8% | 4.32 ×10⁻⁶ cm/s | – | – |
| CCN(CCCCCCn1c(=O)c2cc(OC)c(OC)cc2[s+]1[O-])Cc1ccccc1 (stereo not drawn) | 29.2% | 8.1% | 0.38 µM | – | – | 0.23 equiv | – | 14.6% | – | 21.5% | – |
| CCN(CCCCCCn1sc2cc(OC)c(OC)cc2c1=O)Cc1ccccc1N(C)C | 31.2% | 46.8% | 0.56 µM | 3.4 µM | 0.17 | 0.35 equiv | 19.6 µM | – | – | – | – |
| CCN(CCCCn1sc2cc(OC)c(OC)cc2c1=O)Cc1ccccc1N(C)C | 11.7% | 32.6% | 7.1 µM | 9.9 µM | – | 0.34 equiv | – | 46.5% | – | – | – |
| COc1ccccc1CN(C)CCCn1sc2cc(OC)c(OC)cc2c1=O | 21.8% | 10.8% | 12 µM | 9.4 µM | – | 0.83 equiv | – | 48.6% | – | – | – |
| COc1cc2c(cc1OC)C(=O)C(CC1CCN(Cc3ccccc3)CC1)C2 (stereo not drawn) [DONEPEZIL] | – | – | – | – | – | – | – | – | – | – | 21.4 µM |
| CCN(CCCCn1sc2cc(OC)c(OC)cc2c1=O)Cc1ccc(N(C)C)cc1 | 32.5% | 23.2% | 8.85 µM | 15.9 µM | 0.85 | 2.14 equiv | 18.8 µM | – | – | – | – |
| CCN(CCCCn1sc2cc(OC)c(OC)cc2c1=O)Cc1ccccc1OC | 21.1% | 36.4% | 4.99 µM | 9.6 µM | 0.49 | 0.3 equiv | 19.4 µM | – | – | – | – |
| COc1ccccc1CN(C)CCCCCCn1sc2cc(OC)c(OC)cc2c1=O | 20.2% | 28.8% | 0.61 µM | 19.9 µM | 1.45 | 0.26 equiv | 13.7 µM | – | – | – | – |
